ChEMBL document CHEMBL3259775, “Towards the development of 5-HT₇ ligands combining serotonin-like and arylpiperazine moieties” (Eur J Med Chem, 2014)
Active and inactive are the calls of the source. The rule behind the calls is not given here.

Experiments:
[1] = molecular target: T1, 5-hydroxytryptamine receptor 7 (Homo sapiens, UniProt P34969); assay: Antagonist activity at human 5-HT7 receptor expressed in CHO cells assessed as residual 5-HT-stimulated cAMP accumulation at 1 uM relative to control
[2] = molecular target: 5-hydroxytryptamine receptor 5A (Homo sapiens) (UniProt P47898); assay: Displacement of [3H]LSD from human recombinant 5-HT5A receptor expressed in HEK293 cells at 1 uM after 120 mins by scintillation counting analysis relative to control; format: cell-based
[3] = molecular target: 5-hydroxytryptamine receptor 4 (Homo sapiens) (UniProt Q13639); assay: Binding affinity to human recombinant 5-HT4E receptor expressed in CHO cells at 1 uM after 30 mins by radioligand displacement assay relative to control; format: cell-based
[4] = molecular target: 5-hydroxytryptamine receptor 6 (Homo sapiens) (UniProt P50406); assay: Binding affinity to human recombinant 5-HT6 receptor expressed in CHO cells at 1 uM after 30 mins by radioligand displacement assay relative to control; format: cell-based
[5] = molecular target: 5-hydroxytryptamine receptor 2B (Homo sapiens) (UniProt P41595); assay: Binding affinity to human recombinant 5-HT2B receptor expressed in CHO cells at 1 uM by radioligand displacement assay relative to control; format: cell-based
[6] = molecular target: 5-hydroxytryptamine receptor 1B (Homo sapiens) (UniProt P28222); assay: Binding affinity to recombinant human 5-HT1B receptor expressed in CHO cells at 1 uM by radioligand displacement assay relative to control; format: cell-based
[7] = molecular target: T1, 5-hydroxytryptamine receptor 7; assay: Binding affinity to human recombinant 5-HT7 receptor expressed in CHO cells after 30 mins by radioligand displacement assay; format: cell-based
Method in brief: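 Membranes from receptor-expressing cells harvested at 80% confluence, homogenised and pelleted at 48,000 × g for 90 min, then protein-quantified by Bradford. Competition with 5 nmol/L [3H]5-HT and test compound for 30 min at 25 °C in 50 mM Tris-HCl pH 7.4 containing pargyline, 4 mmol/L CaCl2 and 0.05% ascorbic acid. Non-specific binding measured with excess cold 5-HT; bound radioligand separated by filtration. Ki derived from IC50 by Cheng-Prusoff; mean of four determinations in duplicate.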

[8] = molecular target: 5-hydroxytryptamine receptor 2A (Homo sapiens) (UniProt P28223); assay: Binding affinity to human recombinant 5-HT2A receptor expressed in HEK293 cells at 1 uM by radioligand displacement assay relative to control; format: cell-based
[9] = molecular target: T2, 5-hydroxytryptamine receptor 2C (Homo sapiens) (UniProt P28335); assay: Binding affinity to human recombinant 5-HT2C receptor expressed in HEK293 cells at 1 uM after 30 mins by radioligand displacement assay relative to control; format: cell-based
T2 sequence (whole entry): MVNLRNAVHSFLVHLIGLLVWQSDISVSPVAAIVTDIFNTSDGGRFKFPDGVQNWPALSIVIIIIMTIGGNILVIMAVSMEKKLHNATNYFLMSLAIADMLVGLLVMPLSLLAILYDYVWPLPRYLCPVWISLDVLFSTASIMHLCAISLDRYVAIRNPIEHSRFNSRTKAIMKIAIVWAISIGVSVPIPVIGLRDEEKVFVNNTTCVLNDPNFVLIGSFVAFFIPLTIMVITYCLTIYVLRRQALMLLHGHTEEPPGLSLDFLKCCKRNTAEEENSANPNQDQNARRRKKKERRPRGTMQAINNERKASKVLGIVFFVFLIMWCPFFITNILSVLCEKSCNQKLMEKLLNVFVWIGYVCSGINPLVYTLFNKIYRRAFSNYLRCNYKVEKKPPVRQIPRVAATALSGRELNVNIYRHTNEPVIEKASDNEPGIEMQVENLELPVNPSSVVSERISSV

[10] = molecular target: T3, 5-hydroxytryptamine receptor 1A (Homo sapiens) (UniProt P08908); assay: Displacement of [3H]-8-OH-DPAT from human recombinant 5-HT1A receptor expressed in HEK293 cells at 1 uM by scintillation counting analysis relative to control; format: cell-based
T3 sequence (whole entry): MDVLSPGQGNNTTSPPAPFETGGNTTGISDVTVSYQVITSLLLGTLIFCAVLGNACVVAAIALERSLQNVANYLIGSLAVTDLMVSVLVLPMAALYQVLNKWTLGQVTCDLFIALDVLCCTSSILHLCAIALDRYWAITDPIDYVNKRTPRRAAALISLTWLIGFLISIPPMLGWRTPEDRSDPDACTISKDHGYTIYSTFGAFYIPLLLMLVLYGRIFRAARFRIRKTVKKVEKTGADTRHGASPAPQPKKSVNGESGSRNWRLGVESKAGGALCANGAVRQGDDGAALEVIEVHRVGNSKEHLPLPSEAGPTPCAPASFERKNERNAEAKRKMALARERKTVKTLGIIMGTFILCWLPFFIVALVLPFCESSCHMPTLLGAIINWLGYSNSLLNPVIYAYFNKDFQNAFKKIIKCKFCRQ

[11] = molecular target: T1, 5-hydroxytryptamine receptor 7; assay: Displacement of [3H]5-HT from human 5-HT7 receptor expressed in HEK293 cells after 30 mins by microbeta counting analysis; format: cell-based
[12] = molecular target: T4, 5-hydroxytryptamine receptor 3A (Homo sapiens) (UniProt P46098); assay: Binding affinity to human 5-HT3 receptor at 1 uM by radioligand displacement assay relative to control
T4 sequence (whole entry): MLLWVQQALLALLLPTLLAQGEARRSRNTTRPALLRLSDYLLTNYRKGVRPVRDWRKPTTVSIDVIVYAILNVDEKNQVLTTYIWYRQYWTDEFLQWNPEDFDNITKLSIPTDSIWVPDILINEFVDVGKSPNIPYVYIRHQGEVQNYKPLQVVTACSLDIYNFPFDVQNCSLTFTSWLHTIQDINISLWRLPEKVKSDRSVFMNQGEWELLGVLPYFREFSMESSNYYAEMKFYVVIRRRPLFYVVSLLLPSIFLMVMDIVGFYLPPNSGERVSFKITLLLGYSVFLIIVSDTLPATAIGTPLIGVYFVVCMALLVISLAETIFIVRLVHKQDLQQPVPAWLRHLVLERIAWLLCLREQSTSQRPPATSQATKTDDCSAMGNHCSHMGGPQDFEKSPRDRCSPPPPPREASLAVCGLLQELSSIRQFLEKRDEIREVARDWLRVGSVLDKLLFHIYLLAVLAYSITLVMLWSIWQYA

[13] = molecular target: 5-hydroxytryptamine receptor 1D (Rattus norvegicus) (UniProt P28565); assay: Binding affinity to rat recombinant 5-HT1D receptor expressed in CHO cells at 1 uM by radioligand displacement assay relative to control; format: cell-based
[14] = molecular target: T1, 5-hydroxytryptamine receptor 7; assay: Displacement of [3H]5-HT from human 5-HT7 receptor expressed in HEK293 cells at 10^-5 mol/L after 30 mins by microbeta counting analysis; format: cell-based
Method in brief: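 Membranes incubated 30 min at 25 °C with 5 nmol/L [3H]5-HT in 50 mM Tris-HCl pH 7.4 containing pargyline, CaCl2 and ascorbic acid, with the test compound at a single fixed concentration. Non-specific binding with 100 µM cold 5-HT; separation by filtration; result reported as % displacement.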

[15] = molecular target: T1, 5-hydroxytryptamine receptor 7; assay: Displacement of [3H]5-HT from human 5-HT7 receptor expressed in HEK293 cells at 10^-7 mol/L after 30 mins by microbeta counting analysis; format: cell-based
[16] = molecular target: T1, 5-hydroxytryptamine receptor 7; assay: Antagonist activity at human 5-HT7 receptor expressed in CHO cells assessed as inhibition of 5-HT-stimulated cAMP accumulation by Cheng-Prusoff method; format: functional, cell-based
[17] = molecular target: T1, 5-hydroxytryptamine receptor 7; assay: Antagonist activity at human 5-HT7 receptor expressed in CHO cells assessed as inhibition of 5-HT-stimulated cAMP accumulation; format: functional, cell-based
[18] = molecular target: T1, 5-hydroxytryptamine receptor 7; assay: Agonist activity at human 5-HT7 receptor expressed in CHO cells assessed as stimulation of cAMP accumulation up to 10^-5 M; format: functional, cell-based

Sequence of 5-hydroxytryptamine receptor 4 (Homo sapiens) (Q13639 whole entry): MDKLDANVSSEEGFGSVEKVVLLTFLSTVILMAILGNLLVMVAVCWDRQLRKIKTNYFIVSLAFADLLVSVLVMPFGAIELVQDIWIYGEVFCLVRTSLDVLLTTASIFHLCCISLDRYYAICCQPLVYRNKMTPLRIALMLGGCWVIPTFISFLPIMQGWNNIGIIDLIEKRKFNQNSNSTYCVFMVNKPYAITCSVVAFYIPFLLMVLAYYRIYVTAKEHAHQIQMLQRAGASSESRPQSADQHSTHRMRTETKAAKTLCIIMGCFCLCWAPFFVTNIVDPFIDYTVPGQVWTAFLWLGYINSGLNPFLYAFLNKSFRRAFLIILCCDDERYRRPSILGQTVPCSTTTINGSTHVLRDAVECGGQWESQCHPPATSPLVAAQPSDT
Sequence of 5-hydroxytryptamine receptor 1D (Rattus norvegicus) (P28565 whole entry): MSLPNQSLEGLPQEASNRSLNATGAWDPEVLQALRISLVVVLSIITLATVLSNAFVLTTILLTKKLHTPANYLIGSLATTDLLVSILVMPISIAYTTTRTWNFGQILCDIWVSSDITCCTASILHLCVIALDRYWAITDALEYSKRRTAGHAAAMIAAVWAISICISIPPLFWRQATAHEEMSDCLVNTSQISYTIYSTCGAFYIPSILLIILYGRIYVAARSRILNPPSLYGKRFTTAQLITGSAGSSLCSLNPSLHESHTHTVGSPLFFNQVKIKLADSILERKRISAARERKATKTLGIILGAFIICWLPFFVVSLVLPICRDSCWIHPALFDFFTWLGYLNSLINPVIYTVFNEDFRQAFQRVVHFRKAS
Sequence of 5-hydroxytryptamine receptor 6 (Homo sapiens) (P50406 whole entry): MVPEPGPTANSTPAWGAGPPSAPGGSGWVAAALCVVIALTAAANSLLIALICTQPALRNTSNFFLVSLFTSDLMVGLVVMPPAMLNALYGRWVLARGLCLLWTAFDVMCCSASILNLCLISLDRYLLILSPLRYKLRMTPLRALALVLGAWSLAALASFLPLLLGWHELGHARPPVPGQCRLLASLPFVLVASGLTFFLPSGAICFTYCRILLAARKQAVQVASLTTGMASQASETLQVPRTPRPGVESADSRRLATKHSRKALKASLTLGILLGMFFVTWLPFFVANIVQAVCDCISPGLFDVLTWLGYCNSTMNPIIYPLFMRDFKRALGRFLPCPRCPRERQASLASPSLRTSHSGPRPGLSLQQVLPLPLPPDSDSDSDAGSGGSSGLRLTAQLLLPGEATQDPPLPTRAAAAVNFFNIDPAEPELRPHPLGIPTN
T1 sequence (P34969 whole entry): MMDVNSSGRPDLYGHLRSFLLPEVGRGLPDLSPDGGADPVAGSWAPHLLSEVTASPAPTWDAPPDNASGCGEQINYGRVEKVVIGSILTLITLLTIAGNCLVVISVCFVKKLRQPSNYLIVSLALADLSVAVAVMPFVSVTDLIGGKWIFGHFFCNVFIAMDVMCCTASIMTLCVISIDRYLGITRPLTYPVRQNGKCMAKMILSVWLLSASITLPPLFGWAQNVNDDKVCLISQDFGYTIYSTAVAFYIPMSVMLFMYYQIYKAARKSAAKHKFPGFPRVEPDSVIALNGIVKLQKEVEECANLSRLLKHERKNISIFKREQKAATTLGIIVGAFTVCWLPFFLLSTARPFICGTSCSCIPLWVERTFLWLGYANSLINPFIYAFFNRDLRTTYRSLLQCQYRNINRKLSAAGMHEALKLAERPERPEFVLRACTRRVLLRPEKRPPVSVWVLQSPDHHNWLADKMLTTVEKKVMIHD
Sequence of 5-hydroxytryptamine receptor 5A (Homo sapiens) (P47898 whole entry): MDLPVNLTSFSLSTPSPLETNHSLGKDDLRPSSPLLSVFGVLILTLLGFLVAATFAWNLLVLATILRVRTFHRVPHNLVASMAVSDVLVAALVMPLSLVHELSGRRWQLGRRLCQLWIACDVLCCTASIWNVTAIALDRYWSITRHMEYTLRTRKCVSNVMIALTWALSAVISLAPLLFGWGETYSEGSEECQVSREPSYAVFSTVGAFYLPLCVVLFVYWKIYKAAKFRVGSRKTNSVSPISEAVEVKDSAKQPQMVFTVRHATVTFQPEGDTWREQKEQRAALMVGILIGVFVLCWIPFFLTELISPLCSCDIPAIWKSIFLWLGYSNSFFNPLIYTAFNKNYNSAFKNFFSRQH
Sequence of 5-hydroxytryptamine receptor 1B (Homo sapiens) (P28222 whole entry): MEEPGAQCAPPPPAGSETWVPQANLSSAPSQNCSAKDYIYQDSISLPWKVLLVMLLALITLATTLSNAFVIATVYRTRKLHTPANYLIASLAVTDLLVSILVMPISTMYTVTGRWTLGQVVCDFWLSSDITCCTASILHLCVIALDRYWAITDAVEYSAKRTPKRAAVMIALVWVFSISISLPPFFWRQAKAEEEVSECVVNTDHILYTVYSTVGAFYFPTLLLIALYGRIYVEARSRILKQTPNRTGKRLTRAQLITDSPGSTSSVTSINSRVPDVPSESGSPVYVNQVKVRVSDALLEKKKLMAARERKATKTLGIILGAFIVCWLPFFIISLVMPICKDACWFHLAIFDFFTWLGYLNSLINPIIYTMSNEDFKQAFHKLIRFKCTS
Sequence of 5-hydroxytryptamine receptor 2A (Homo sapiens) (P28223 whole entry): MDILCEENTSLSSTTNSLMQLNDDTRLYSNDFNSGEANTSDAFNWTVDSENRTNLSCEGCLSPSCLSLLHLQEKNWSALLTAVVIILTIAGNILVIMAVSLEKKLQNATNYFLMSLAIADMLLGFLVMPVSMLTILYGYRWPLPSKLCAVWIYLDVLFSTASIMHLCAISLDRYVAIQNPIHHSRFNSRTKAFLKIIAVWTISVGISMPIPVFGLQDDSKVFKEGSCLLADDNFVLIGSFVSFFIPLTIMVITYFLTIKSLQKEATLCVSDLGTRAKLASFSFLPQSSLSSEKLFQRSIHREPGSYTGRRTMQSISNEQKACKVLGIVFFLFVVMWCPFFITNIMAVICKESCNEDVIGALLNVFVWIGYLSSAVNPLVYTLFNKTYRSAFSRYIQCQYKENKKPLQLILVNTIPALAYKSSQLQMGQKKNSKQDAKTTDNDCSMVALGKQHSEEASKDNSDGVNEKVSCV
Sequence of 5-hydroxytryptamine receptor 2B (Homo sapiens) (P41595 whole entry): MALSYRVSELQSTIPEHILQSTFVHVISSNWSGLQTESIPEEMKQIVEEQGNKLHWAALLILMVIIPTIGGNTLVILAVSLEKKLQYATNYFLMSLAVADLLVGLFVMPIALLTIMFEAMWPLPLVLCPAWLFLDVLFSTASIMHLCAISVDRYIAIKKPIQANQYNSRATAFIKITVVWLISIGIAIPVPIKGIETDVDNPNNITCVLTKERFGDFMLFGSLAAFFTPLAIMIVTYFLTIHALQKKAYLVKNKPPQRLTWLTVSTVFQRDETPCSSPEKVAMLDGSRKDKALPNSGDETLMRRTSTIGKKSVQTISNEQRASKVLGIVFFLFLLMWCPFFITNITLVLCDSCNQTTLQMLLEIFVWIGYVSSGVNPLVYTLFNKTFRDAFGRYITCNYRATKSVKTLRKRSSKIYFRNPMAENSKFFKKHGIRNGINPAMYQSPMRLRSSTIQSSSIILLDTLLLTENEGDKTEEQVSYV

Row | % serotonin response [1] | Ki [11] | IC50 [17] | Activity [18] | SMILES | inhibition [2] | inhibition [3] | inhibition [4] | inhibition [5] | inhibition [6] | Ki [7] | inhibition [8] | inhibition [9] | inhibition [10] | inhibition [12] | inhibition [13] | inhibition [14] | inhibition [15] | Kb [16]
1 | 49% | 0.02 µM | – | – | CN(CCCN1CCN(c2ccccc2)CC1)c1cccc(O)c1 | 49% | -5% | 21% | 75% | 9% | 0.02 µM | 79% | 42% | 101% | 5% | 18% | – | – | –
2 | – | 0.0081 µM | – | – | CN(C(=O)CCCCCN1CCN(c2cccc3ccccc23)CC1)c1cccc(O)c1 | 70% | 16% | 71% | 101% | 69% | 0.0081 µM | 99% | 98% | 99% | 6% | 100% | – | – | –
3 | – | – | – | – | Oc1ccc2[nH]cc(CCN3CCN(c4ccc(-c5ccccc5)cc4)CC3)c2c1 | – | – | – | – | – | – | – | – | – | – | – | 32% | 10% | –
4 | – | – | – | – | CN1C[C@@H](NS(=O)(=O)N(C)C)C[C@@H]2c3cccc4c3c(cn4C)C[C@H]21 | – | – | – | – | – | – | – | – | – | – | – | – | – | 0.016 µM
5 | 39% | 0.03 µM | 0.54 µM | inactive | CN(CCCCN1CCN(c2ccccc2)CC1)c1cccc(O)c1 | – | – | – | – | – | – | – | – | – | – | – | – | – | 0.057 µM
6 | – | – | – | – | Oc1ccc2[nH]cc(CCN3CCN(C4CCCC4)CC3)c2c1 | – | – | – | – | – | – | – | – | – | – | – | – | 1% | –
7 | – | – | – | – | CCCCN1CCN(CCc2c[nH]c3ccc(O)cc23)CC1 | – | – | – | – | – | – | – | – | – | – | – | – | -9% | –

Row | SMILES | % serotonin response [1] | Ki [11] | IC50 [17] | Activity [18] | inhibition [2] | inhibition [3] | inhibition [4] | inhibition [5] | inhibition [6] | Ki [7] | inhibition [8] | inhibition [9] | inhibition [10] | inhibition [12] | inhibition [13] | inhibition [14] | inhibition [15] | Kb [16]
8 | Oc1ccc2[nH]cc(CCN3CCN(c4ccccc4)CC3)c2c1 | – | 0.0631 µM | – | – | 56% | 17% | 18% | 98% | 11% | 0.0631 µM | 97% | 66% | 95% | 1% | 60% | – | – | –
9 | Oc1ccc2[nH]cc(CCN3CCN(c4cccc5ccccc45)CC3)c2c1 | – | 0.0116 µM | – | – | 94% | 7% | 76% | 98% | 74% | 0.0116 µM | 100% | 98% | 100% | 15% | 99% | – | – | –
